Source: ChEMBL document CHEMBL3272314, “Sturcture-activity relationship of daunorubicin and its peptide derivatives” (J Med Chem, 1976)
Active and inactive are the calls of the source. The calls are words filed in the database; no cut-off is given here.

Tests used:
[1] = test system: Salmonidae; test: Binding affinity to salmon sperm DNA assessed as first order dissociation rate at pH 7.8 by stop-flow technique in presence of 201 mM Na+ ionic strength
Procedure, shortened: (§1)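 Salmon sperm DNA–drug complex preformed without SDS at 6 μM drug and 0.36 mM DNA P/l. Dissociation was started by mixing with 0.2% SDS and followed at 480 nm by stop-flow at 15°C. Buffers were 10 mM MES at pH 6.2 and 1 mM PIPES at pH 7.8, with Na+ set by NaCl. First-order k (sec⁻¹) was taken from rate plots over ≥2.5 half-lives.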

[2] = test system: P388; test: Antitumor activity against mouse P388 cells allografted in mouse assessed as tumor growth inhibition at 0.25 to 10 mg/kg; format: functional, organism-based
Procedure, shortened: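 Screened by the NCI Drug Research and Development Branch against P388 lymphocytic leukemia in mice. Dosing was daily at 0.25-10.0 mg/kg, given by peritoneal injection in water.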

[3] = test system: Salmonidae; test: Binding affinity to salmon sperm DNA assessed as first order dissociation rate at pH 6.2 by stop-flow technique in presence of 5 mM Na+ ionic strength; procedure, shortened: as §1
[4] = target: Bacterial DNA-directed RNA polymerase (Bacteria) (UniProt P0A8V2+P0A7Z4+P0A8T7+P0A800); test: Inhibition of Escherichia coli DNA-dependent RNA polymerase assessed as [3H]UMP incorporation into RNA using calf thymus DNA at 0.12 mM by liquid scintillation counting; format: protein-complex assay
Procedure, shortened: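 E. coli RNA polymerase purified through a high-salt glycerol gradient step, 87 units/ml. Mix: 56 mM Tris-HCl pH 7.8, 1.6 mM MnCl2, 150 mM KCl, 1.6 mM β-mercaptoethanol, 0.6 mM each GTP/ATP/CTP, 0.15 mM [5-3H]-UTP, 0.12 mM P/l calf thymus DNA, drug at 0.12 mM. Started with enzyme at 37°C and sampled over time. TCA-insoluble RNA collected on filters and scintillation counted.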

[5] = Dissociation constant, pKa of the compound; format: physicochemical
[6] = Retardation factor of the compound in 10% methanol-chloroform by TLC; format: physicochemical
[7] = test system: Salmonidae; test: Binding affinity to salmon sperm DNA assessed as first order dissociation rate at pH 7.8 by stop-flow technique in presence of 21 mM Na+ ionic strength; procedure, shortened: as §1
[8] = test system: Salmonidae; test: Binding affinity to salmon sperm DNA assessed as first order dissociation rate at pH 6.2 by stop-flow technique in presence of 21 mM Na+ ionic strength; procedure, shortened: as §1
[9] = test system: Salmonidae; test: Binding affinity to salmon sperm DNA assessed as first order dissociation rate at pH 7.8 by stop-flow technique in presence of 1 mM Na+ ionic strength; procedure, shortened: as §1
[10] = Solubility of the compound in H2O at pH >7; format: physicochemical
[11] = Dissociation constant, pKa of the compound in 20% EtOH/H2O; format: physicochemical

Chain of Bacterial DNA-directed RNA polymerase (Bacteria) (P0A7Z4 whole entry partner): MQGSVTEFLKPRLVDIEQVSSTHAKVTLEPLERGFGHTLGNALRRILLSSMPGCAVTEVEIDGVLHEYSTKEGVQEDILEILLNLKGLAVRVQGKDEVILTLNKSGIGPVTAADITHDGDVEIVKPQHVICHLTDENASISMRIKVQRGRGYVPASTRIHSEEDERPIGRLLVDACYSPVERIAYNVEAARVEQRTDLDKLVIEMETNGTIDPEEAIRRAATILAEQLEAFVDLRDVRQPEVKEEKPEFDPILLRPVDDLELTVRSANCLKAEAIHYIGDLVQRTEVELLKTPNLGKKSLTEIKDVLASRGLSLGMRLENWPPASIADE
Chain of Bacterial DNA-directed RNA polymerase (Bacteria) (P0A800 2-91 partner limits assumed): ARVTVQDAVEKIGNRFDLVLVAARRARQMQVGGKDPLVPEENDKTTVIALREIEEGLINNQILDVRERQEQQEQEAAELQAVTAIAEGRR
Chain of Bacterial DNA-directed RNA polymerase (Bacteria) (P0A8T7 whole entry partner): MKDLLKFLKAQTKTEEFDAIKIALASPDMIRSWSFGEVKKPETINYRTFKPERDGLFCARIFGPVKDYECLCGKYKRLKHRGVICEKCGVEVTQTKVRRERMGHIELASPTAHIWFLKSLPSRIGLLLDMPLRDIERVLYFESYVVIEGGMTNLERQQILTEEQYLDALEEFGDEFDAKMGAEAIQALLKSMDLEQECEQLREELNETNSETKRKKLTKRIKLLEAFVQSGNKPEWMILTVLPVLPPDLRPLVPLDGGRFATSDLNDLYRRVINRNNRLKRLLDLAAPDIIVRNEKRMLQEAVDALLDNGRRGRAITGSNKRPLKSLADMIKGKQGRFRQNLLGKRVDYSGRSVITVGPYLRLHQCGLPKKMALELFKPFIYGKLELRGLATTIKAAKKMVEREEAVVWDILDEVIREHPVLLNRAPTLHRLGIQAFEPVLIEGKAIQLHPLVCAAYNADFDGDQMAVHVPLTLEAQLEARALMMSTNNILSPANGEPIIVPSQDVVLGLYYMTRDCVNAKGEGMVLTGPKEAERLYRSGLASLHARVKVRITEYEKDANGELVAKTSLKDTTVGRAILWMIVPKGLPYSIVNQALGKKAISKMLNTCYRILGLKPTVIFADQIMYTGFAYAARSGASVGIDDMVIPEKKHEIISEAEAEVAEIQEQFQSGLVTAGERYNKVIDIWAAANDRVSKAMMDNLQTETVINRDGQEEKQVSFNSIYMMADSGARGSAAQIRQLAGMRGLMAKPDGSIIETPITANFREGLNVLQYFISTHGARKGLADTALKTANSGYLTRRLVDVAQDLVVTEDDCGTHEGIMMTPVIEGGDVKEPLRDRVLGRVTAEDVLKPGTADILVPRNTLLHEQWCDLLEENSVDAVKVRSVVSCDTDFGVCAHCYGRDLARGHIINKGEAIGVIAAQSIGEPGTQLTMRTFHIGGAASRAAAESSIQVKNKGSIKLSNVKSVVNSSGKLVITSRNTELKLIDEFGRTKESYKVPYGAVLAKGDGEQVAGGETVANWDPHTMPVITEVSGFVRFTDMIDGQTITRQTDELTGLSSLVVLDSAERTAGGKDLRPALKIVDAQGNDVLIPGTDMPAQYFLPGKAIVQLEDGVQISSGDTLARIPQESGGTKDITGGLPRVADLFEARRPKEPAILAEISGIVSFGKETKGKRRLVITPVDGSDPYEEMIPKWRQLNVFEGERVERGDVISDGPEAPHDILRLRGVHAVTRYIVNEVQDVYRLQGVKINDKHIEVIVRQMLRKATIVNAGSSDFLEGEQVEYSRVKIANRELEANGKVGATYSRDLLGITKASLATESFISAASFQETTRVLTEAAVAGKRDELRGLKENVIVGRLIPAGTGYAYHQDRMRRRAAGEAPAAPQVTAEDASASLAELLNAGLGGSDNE
Chain of Bacterial DNA-directed RNA polymerase (Bacteria) (P0A8V2 whole entry): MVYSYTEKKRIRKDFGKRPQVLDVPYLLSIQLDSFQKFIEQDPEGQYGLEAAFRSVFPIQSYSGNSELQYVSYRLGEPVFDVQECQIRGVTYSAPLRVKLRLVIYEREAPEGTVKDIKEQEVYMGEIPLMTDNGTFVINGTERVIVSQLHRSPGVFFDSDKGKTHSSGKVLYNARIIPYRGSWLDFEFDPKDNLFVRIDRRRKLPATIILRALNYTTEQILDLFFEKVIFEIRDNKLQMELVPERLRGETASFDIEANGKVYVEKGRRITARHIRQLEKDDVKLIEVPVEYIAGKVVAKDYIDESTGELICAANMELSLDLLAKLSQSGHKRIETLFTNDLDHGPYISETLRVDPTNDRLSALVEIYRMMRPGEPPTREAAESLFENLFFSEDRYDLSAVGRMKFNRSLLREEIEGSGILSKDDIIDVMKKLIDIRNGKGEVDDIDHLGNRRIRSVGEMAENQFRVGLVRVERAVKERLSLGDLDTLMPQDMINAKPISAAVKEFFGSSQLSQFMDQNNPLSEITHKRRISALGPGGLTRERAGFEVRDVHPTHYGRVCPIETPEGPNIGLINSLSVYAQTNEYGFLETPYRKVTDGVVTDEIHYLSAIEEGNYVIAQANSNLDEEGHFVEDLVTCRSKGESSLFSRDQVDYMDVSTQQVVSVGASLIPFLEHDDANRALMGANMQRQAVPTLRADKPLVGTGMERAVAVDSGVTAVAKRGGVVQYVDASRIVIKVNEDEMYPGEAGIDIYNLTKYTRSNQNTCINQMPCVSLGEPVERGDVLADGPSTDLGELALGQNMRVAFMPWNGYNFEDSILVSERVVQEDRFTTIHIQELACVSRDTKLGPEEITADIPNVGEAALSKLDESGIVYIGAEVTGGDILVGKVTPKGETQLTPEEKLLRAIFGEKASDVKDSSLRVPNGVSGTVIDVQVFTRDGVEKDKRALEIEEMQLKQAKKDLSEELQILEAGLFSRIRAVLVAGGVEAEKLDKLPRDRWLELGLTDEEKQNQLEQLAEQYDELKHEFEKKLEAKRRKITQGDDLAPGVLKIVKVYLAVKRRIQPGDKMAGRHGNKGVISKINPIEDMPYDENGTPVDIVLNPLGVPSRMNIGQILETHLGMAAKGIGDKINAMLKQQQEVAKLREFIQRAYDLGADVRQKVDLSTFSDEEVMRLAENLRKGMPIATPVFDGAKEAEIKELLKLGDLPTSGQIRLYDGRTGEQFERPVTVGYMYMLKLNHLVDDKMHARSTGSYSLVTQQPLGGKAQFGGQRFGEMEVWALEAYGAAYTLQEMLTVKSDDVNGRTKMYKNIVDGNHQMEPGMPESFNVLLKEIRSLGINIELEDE

SMILES: COc1cccc2c1C(=O)c1c(O)c3c(c(O)c1C2=O)C[C@@](O)(C(C)=O)C[C@@H]3O[C@H]1C[C@H](N)[C@H](O)[C@H](C)O1.Cl [DAUNORUBICIN HYDROCHLORIDE]
- K [1]: 2.88 s⁻¹
- TGI [2]: Active
- K [3]: 0.98 s⁻¹
- inhibition [4]: Active
- pKa [5]: 8.99
- Rf [6]: 0.17
- K [7]: 1.57 s⁻¹
- K [8]: 0.98 s⁻¹
- K [9]: 1.37 s⁻¹

SMILES: COc1cccc2c1C(=O)c1c(O)c3c(c(O)c1C2=O)C[C@@](O)(C(C)=O)C[C@@H]3O[C@H]1C[C@H](NC(=O)CNC(=O)CN(C)C)[C@H](O)[C@H](C)O1
- TGI [2]: Active
- inhibition [4]: Active
- pKa [5]: 7.39

SMILES: COc1cccc2c1C(=O)c1c(O)c3c(c(O)c1C2=O)C[C@@](O)(C(C)=O)C[C@@H]3O[C@H]1C[C@H](NC(=O)CN(C)C)[C@H](O)[C@H](C)O1
- TGI [2]: Active
- inhibition [4]: Active
- pKa [5]: 7.35
- Rf [6]: 0.68

SMILES: CCCN(CCC)CC(=O)N[C@H]1C[C@H](O[C@H]2C[C@](O)(C(C)=O)Cc3c(O)c4c(c(O)c32)C(=O)c2c(OC)cccc2C4=O)O[C@@H](C)[C@H]1O
- solubility [10]: Insoluble
- TGI [2]: inactive
- pKa [11]: 7.2
